The source of these data is ChEMBL document CHEMBL1156170, “Enhanced Nrf2-dependent induction of glutathione in mouse embryonic fibroblasts by isoselenocyanate analog of sulforaphane” (Bioorg Med Chem Lett, 2010).

Each structure is given as a SMILES string. Calls of active or inactive are those of the source. The rule behind the calls is not given here.

Series [1] addresses T1, Nuclear factor erythroid 2-related factor 2 (Mus musculus) (UniProt Q60795).
T1 sequence (whole entry): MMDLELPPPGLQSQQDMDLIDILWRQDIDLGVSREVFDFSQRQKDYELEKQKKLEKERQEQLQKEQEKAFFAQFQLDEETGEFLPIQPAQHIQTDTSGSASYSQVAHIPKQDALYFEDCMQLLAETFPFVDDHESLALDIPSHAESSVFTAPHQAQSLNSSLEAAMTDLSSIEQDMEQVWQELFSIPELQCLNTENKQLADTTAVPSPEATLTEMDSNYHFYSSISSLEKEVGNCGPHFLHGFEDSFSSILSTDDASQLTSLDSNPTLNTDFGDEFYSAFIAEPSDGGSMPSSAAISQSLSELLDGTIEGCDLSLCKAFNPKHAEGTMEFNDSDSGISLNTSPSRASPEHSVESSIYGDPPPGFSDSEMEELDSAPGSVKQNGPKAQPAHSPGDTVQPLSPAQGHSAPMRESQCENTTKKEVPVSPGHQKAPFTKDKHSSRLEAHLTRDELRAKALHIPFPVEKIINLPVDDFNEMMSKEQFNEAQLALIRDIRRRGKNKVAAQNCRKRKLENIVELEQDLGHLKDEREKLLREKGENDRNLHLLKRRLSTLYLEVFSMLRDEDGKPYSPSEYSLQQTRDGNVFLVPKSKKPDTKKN
Briefly: Induction of nuclear NrF2 expression in wild type MEF […] at 10 to 20 uM after 24 hrs by Western blotting relative to control. It is filed as functional. A digest of the protocol: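 Wildtype MEF at 50% confluence treated with vehicle or 10 or 20 μM for 24 h; washed, trypsinized, nuclear extracts prepared. 20 μg nuclear protein per lane, 4-20% gradient gel, nitrocellulose, milk block, primary antibody overnight 4 °C, HRP secondary, chemiluminescence. Nrf2 band normalized to Lamin A, then to vehicle control; mean ± SD, n=3.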
(In general: A western blot detects proteins with antibodies after separation by electrophoresis.)

Series [2] concerns the target T1, Nuclear factor erythroid 2-related factor 2 (Mus musculus). Kind of series: Induction of NrF2-mediated glutathione production in wild type MEF at 10 uM after 24 hrs using Elmans reagent relative to control. It is filed as functional. Put shortly: (§1)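 Wildtype or Nrf2−/− MEF at 50% confluence given vehicle or 10 or 20 μM for 0, 6, 9 or 24 h; washed, lysed in 5% metaphosphoric acid, protein removed by centrifugation. Free GSH by enzymatic recycling with Ellman's reagent, absorbance over time; normalized to BCA protein and to vehicle control; mean ± SD, n=3.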

Series [3] has the same target. Briefly: Induction of nuclear NrF2-mediated GCLc expression in wild type MEF at 20 uM after 24 hrs by Western blotting relative to control. The class given is functional. A digest of the protocol: (§2)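 Wildtype or Nrf2−/− MEF at 50% confluence given vehicle or 10 or 20 μM for 24 h; cytoplasmic extracts, 50 μg protein per lane, 4-20% gradient gel, nitrocellulose, western blot for GCLc with HRP secondary and chemiluminescence. GCLc normalized to actin, then to vehicle control; mean ± SD of 3 independent experiments.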

The target is the same in series [4]. Kind of series: Induction of NrF2-mediated glutathione production in wild type MEF at 20 uM after 24 hrs using Elmans reagent relative to control. The class given is functional. Put shortly: as §1
The target is the same in series [5]. Kind of series: Reduction of NrF2-mediated glutathione production in wild type MEF at 10 uM after 6 hrs using Elmans reagent relative to control. It is filed as functional. More on the design: scale not given: the % may be the effect or the level left. A digest of the protocol: as §1
Series [6] deals with HepG2. Briefly: Cytotoxicity against human HepG2 cells assessed as cell viability at 50 uM after 6 hrs by MTS assay. The class given is functional, cell-based. Background: Tetrazolium dyes change colour on reduction, which living cells bring about.
Series [7] deals with T2, Nuclear factor erythroid 2-related factor 2 (Homo sapiens) (UniProt Q16236).
T2 sequence (whole entry): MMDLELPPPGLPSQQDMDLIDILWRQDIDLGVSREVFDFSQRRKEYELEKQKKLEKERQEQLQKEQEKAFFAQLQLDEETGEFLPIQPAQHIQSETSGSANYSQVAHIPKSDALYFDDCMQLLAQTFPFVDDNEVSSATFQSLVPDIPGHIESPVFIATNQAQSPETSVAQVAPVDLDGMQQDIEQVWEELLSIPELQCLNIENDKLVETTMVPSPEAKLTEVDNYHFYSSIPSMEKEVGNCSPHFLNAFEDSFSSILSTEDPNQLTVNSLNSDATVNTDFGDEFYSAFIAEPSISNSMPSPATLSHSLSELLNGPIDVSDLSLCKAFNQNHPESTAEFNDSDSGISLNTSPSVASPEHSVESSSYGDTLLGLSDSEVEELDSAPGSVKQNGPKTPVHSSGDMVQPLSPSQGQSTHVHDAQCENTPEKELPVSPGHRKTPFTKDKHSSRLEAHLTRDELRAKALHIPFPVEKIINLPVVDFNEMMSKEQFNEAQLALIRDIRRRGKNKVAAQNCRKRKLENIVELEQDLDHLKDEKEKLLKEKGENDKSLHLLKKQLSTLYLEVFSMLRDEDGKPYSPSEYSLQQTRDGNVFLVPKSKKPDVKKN
Briefly: Induction of NrF2 in human HepG2 cells at 20 uM after 6 hrs by ARE-luciferase reporter gene assay relative to control. The class given is functional, cell-based. A digest of the protocol:
(§3)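 HepG2 ARE-luciferase reporter cells at 50% confluence, fresh medium with vehicle or 5, 10 or 20 μM compound for 6 h. Washed in PBS, lysed, luciferase activity of extracts read in single-tube luminometer; normalized to vehicle control; mean ± SD of 3 independent experiments.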
On the technique in general: In a reporter assay the amount or activity of a reporter protein is the signal.

For series [8], the system named is HepG2. Briefly: Cytotoxicity against human HepG2 cells assessed as cell viability at 10 uM after 6 hrs by MTS assay. It is filed as functional, cell-based.
Series [9] has as its target T2, Nuclear factor erythroid 2-related factor 2 (Homo sapiens). Briefly: Induction of NrF2 in human HepG2 cells at 10 uM after 6 hrs by ARE-luciferase reporter gene assay. The class given is functional, cell-based. Put shortly: as §3
Series [10] concerns the target T1, Nuclear factor erythroid 2-related factor 2 (Mus musculus). Briefly: Reduction of NrF2-mediated glutathione production in wild type MEF at 20 uM after 6 hrs using Elmans reagent relative to control. The class given is functional. Set-up: scale not given: the % may be the effect or the level left. Put shortly:
as §1

The subject of series [11] is HepG2. Briefly: Cytotoxicity against human HepG2 cells assessed as cell viability at 50 uM after 6 hrs by MTS assay relative to control. Conditions: HepG2, 6 h, read-out: Activity. The class given is functional.
The test system of series [12] is HepG2. Briefly: Cytotoxicity against human HepG2 cells assessed as decrease in cell viability at 10 to 20 uM after 6 hrs by MTS assay. It is filed as functional, cell-based.
Series [13] concerns MEF. Briefly: Induction of glutathione production in NrF2 deficient MEF at 20 uM after 24 hrs using Elmans reagent relative to control. It is filed as functional, Mus musculus. A digest of the protocol:
as §1

Series [14] concerns MEF. Kind of series: Induction of glutathione production in NrF2 deficient MEF at 10 uM after 24 hrs using Elmans reagent relative to control. It is filed as functional, Mus musculus. Put shortly: as §1
Series [15] has as its system HepG2. Kind of series: Cytotoxicity against human HepG2 cells assessed as decrease in cell viability after 6 hrs by MTS assay. The class given is functional, cell-based.
The target in series [16] is T1, Nuclear factor erythroid 2-related factor 2 (Mus musculus). Kind of series: Induction of NrF2-mediated glutathione production in wild type MEF at 10 uM after 6 hrs using Elmans reagent relative to control. It is filed as functional. A digest of the protocol:
as §1

Series [17] concerns the target T2, Nuclear factor erythroid 2-related factor 2 (Homo sapiens). Kind of series: Induction of NrF2 in human HepG2 cells after 6 hrs by ARE-luciferase reporter gene assay. It is filed as functional, cell-based. A digest of the protocol:
as §3

Series [18] has as its system MEF. Briefly: Cytotoxicity against wild type MEF. The conditions noted are these: mouse. It is filed as cell-based.
The target in series [19] is T1, Nuclear factor erythroid 2-related factor 2 (Mus musculus). Kind of series: Ratio of compound to sulforaphane activity for induction of nuclear NrF2 mediated GCLc in wild type MEF. It is filed as functional.
Series [20] concerns the target T2, Nuclear factor erythroid 2-related factor 2 (Homo sapiens). Briefly: Ratio of compound to sulforaphane for induction of NrF2 in human HepG2 cells. It is filed as functional, cell-based.
In series [21] the test system is HepG2. Kind of series: Cytotoxicity against human HepG2 cells assessed as cell viability at 20 uM after 6 hrs by MTS assay. The conditions noted are these: HepG2, 6 h, read-out: Activity.
In series [22] the target is T1, Nuclear factor erythroid 2-related factor 2 (Mus musculus). Briefly: Induction of NrF2-mediated glutathione production in wild type MEF at 10 uM after 9 hrs using Elmans reagent relative to control. It is filed as functional. A digest of the protocol:
as §1

Series [23] deals with MEF. Kind of series: Cytotoxicity against NrF2 deficient MEF. It is filed as cell-based. The conditions noted are these: mouse.
For series [24], the system named is MEF. Briefly: Induction of GCLc in NrF2-deficient MEF at 20 uM after 24 hrs by Western blotting relative to control. The conditions noted are these: Mus musculus. The class given is functional, cell-based. A digest of the protocol:
as §2

As for `C[S+]([O-])CCCCN=C=S` (centres undefined), the fold change (FC) in series [1] stood at 3.5; in series [3], 3.2. The outcome in series [2], in [7] and in [9] was Active. The outcome (in series [4]; in the series with HepG2 [6]; with HepG2 [8]) was inactive. The Activity in [5] is 40%; in [10], 20%.
As for `S=C=NCCc1ccccc1`, the outcome in the series on HepG2 [6] was inactive.
The same measure, in the same setting: the result for `S=C=NCc1ccccc1` reads “inactive”.
Consider `[Se]=C=NCc1ccccc1` [BENZYLISOSELENOCYANATE], for which the viability at 50 µM with HepG2 [11] came to 0%. Moreover, the outcome in the series with HepG2 [12] was Active.
For `[Se]=C=NCCc1ccccc1` [PHENETHYLISOSELENOCYANATE] the same measures were 14% and “Active”.
As for `C[S+]([O-])CCCCN=C=[Se]` (centres undefined) [SUFORAPHANE ISOSELENOCYANATE], the results for the fold change (FC) in [1] and in series [3] were 4.5 and 4.1, respectively. In addition, the Activity in the series with MEF [13] was 70%; in the series on MEF [14], 90%; in the series with HepG2 [15], “Dose-dependent effect”; in [2], 160%; in series [17] it was “Dose-dependent effect”; in the series on MEF [18], “Non-toxic”. The Activity is 30% in [19]; 40% in [5]; “Non-toxic” with MEF [23]; 5 in series [7]; 20% in series [10]. Besides, the outcome (in [16]; in [4]; in the series on HepG2 [12]; in series [22]; in series [9]) was Active. Also, in the series with HepG2 [11], the viability at 50 µM is 0%. In addition, the Ratio in series [20] amounted to 4. In addition, the viability at 20 µM in the series on HepG2 [21] was 50%. For the same molecule, the outcome in the series on HepG2 [8] and in the series on MEF [24] was inactive.
